Compound activity: PubChem, The Scripps Research Institute Molecular Screening Center
Rows were chosen to be rich in hits. Some 2.7% of all compounds tested hit in one or more screens of this group.
ASAP1 GAP inh: inhibitors of human ASAP1 ArfGAP activity | AID 624377 | ASAP1-stimulated ARF1 GTP hydrolysis, GDP FP detection | inhibition, % at 16.5 µM | 0.19% of 360,000 active; in the data active means inhibition above about 25%;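 further: 0% = vehicle with enzyme and substrate and 100% = no enzyme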
Target sequence (Q9ULH1 325-724 limits assumed): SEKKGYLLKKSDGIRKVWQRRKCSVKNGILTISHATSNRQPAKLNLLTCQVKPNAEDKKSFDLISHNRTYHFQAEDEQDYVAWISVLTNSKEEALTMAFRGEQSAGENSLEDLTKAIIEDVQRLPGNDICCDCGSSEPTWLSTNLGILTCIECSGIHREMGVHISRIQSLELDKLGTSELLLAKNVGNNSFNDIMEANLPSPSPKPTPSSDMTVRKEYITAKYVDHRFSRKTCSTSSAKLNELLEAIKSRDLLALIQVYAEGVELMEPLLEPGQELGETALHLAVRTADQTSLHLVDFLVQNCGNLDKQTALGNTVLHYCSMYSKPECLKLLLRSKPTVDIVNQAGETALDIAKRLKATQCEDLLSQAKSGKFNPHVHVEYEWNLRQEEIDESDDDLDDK
PAFAH2 inh: inhibitors of human PAFAH2 | Q99487 | 0.99% of 340,000 active | recombinant PAFAH2, FP-rhodamine activity probe, fluorescence polarization | inhibition, % at 3.39 µM;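 active means inhibition above the mean over all tested compounds plus 3 SD, cut at about 30% in these data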;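 further: inhibitors block probe labeling of enzyme so polarization drops; 0% = enzyme with DMSO and 100% = wells lacking PAFAH2 protein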
pPAFAH inh: pPAFAH (human) enzyme inhibition | Q13093 | recombinant pPAFAH, FP-rhodamine probe fluorescence polarization | inhibition, % at 3.39 µM | 1.5% of 330,000 active | AID 463082;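 active means inhibition above the mean inhibition across the screen plus 3 SD, cut at about 25% in these data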;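 further: inhibitors block binding of the rhodamine activity-based probe so polarization drops; 0% = enzyme with DMSO and 100% = wells lacking pPAFAH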
PAFAH1B2 FP inh: inhibitors of human PAFAH1B2; 1.2% of 340,000 active; recombinant PAFAH1B2, FP-rhodamine activity probe, fluorescence polarization; inhibition, % at 3.39 µM; P68402;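 active means inhibition above the mean of all tested compounds plus 3 SD, cut at about 24% in these data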;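 further: 0% = enzyme with DMSO and 100% = wells lacking PAFAH1B2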
PAFAH1B3 FP inh: PAFAH1B3 (human) inhibition; recombinant PAFAH1B3, FP-rhodamine probe, fluorescence polarization; 0.28% of 340,000 active; inhibition, % at 3.39 µM; AID 492972; Q15102;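 active means inhibition above the screen-wide average of all tested compounds plus 3 SD, cut at about 25% in these data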;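 further: 0% = enzyme with DMSO only and 100% = wells lacking PAFAH1B3 protein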
ARFGAP1 inhibitor: inhibits rat ARF GTPase activating protein 1; Q62848; Arfgap1-stimulated ARF1 GTP hydrolysis, GDP FP detection; inhibition, % at 16.5 µM; 0.26% of 360,000 active; AID 651572;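 active means inhibition above a per-plate limit, mean inhibition of low control wells plus 3 SD, cut at about 25% in these data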;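 further: 0% = DMSO wells with enzyme and 100% = wells lacking Arfgap1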
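System: truncated rat Arfgap1 GAP domain / Benchmarks: high control wells lacking Arfgap1, low control full reaction with DMSO / Times: compound-enzyme preincubation 20 min, reaction 120 min, detection 60 min, 25 °C / Repeats: one replicate per compound / Also added: human ARF1(Δ1-17)-GTP substrate / Measured by: Tracer-displacement fluorescence polarization with EDTA stop, 620/688 nm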
ASAP1 GAP conf: ASAP1 inhibition confirmed; shares compounds with ASAP1 GAP inh; ASAP1-stimulated Arf1 GTPase, GDP fluorescence polarization; inhibition, % at 16.5 µM; 37% of 620 active;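 active means mean inhibition over triplicates exceeds the hit threshold derived for the earlier primary screening run, cut at about 25% in these data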
ARFGAP1 inh conf: confirmation of rat ARFGAP1 inhibitors. shares compounds with ARFGAP1 inhibitor. 30% of 890 active. ARFGAP1-stimulated ARF1 GTP hydrolysis, GDP tracer FP. inhibition, % at 16.5 µM;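 active means average inhibition over triplicates above the hit cutoff set in the earlier primary screen, cut at about 25% in these data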;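 further: 0% = Arfgap1 plus ARF1-GTP with DMSO and 100% = wells lacking Arfgap1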
The depositor's hits bear a star; nt = not tested or not shown; + = active, no number.

SMILES	ASAP1 GAP inh	PAFAH2 inh	pPAFAH inh	PAFAH1B2 FP inh	PAFAH1B3 FP inh	ARFGAP1 inhibitor	ASAP1 GAP conf	ARFGAP1 inh conf
Cc1ccc(NC(=O)CN2C(=O)S/C(=C/c3ccc(O)c([N+](=O)[O-])c3)C2=O)cc1C	-7	22	nt	10	17	1	nt	nt
COc1ccc(/C=C2\Oc3cc(OCC(N)=O)ccc3C2=O)cc1OC	35*	-4	6	3	3	32*	47*	45*
O=C(CCCOc1ccccc1)N1CCN(c2ccccc2)CC1	-6	8	6	3	-1	5	nt	nt
COc1ccc(C(=O)Nc2nnc(SCC(=O)Nc3ccc(NC(C)=O)cc3)s2)c(OC)c1	39*	-9	3	-7	-5	52*	82*	122*
O=C(/C=C(\Nc1cc(Cl)c(Cl)c(Cl)c1)c1ccccc1)c1ccccc1	6	nt	nt	nt	nt	-1	nt	nt
N#Cc1ccc(N)cc1OCCCN1CCCCC1	-1	-1	nt	3	2	-6	nt	nt
CC1CCc2c(sc(NC(=O)c3ccccc3C(=O)O)c2C#N)C1 (stereo not drawn)	-3	-2	1	-1	2	8	nt	nt
CN(c1ccc(NC(=O)Cc2cn(C)c3ccccc23)cc1)c1ccccn1	15	nt	nt	nt	nt	18	nt	nt
O=C(NCc1ccccc1)[C@@H]1CCCN1C(=O)[C@H]1CCCN1C(=O)c1ccc(F)c(C(F)(F)F)c1	6	nt	nt	nt	nt	9	nt	nt
COCCN(CC1CCCN(C2Cc3ccccc3C2)C1)C(=O)c1ccc(C(C)=O)cc1 (stereo not drawn)	-11	21	0	-2	-1	-13	nt	nt
C[C@@H]1ON(C)[C@H]2C[C@H]3c4cc(N5CCN(C)CC5)ccc4CCN3C[C@@H]12	11	nt	nt	nt	nt	5	nt	nt
COc1ccc(/C=N\NC(=O)c2ccc([N+](=O)[O-])cc2)cc1COc1c(F)c(F)cc(F)c1F	52*	-2	nt	1	9	82*	58*	99*
CCCCOc1cccc2c(=O)n(CC(=O)Nc3ccc4c(c3)OCCO4)ccc12	35*	nt	nt	nt	nt	25*	34*	38*
Cc1ccc(NC(=O)[C@@H](Cc2ccccc2)NC(=O)[C@H]2O[C@@H](n3ccc(=O)[nH]c3=O)[C@H](O)[C@@H]2O)cc1C	10	nt	nt	nt	nt	13	nt	nt
Cc1[nH][nH]c(=O)c1C(c1ccc(-c2ccc(Cl)c(C(=O)O)c2)o1)c1c(C)[nH][nH]c1=O	42*	21	nt	8	17	25*	11	-2
O=c1c(Cl)c(N/N=C/c2ccc(Br)cc2)cnn1-c1ccccc1	42*	-1	6	-4	-15	44*	33*	65*
COC(=O)CSc1nnc2n(-c3ccc(OC)cc3)c(=O)c3c4c(sc3n12)CCCCC4	39*	-1	-3	2	10	62*	42*	75*
CC(C)(C)CC(C)(C)c1ccc(O)c(Cc2ccc(Cl)cc2Cl)c1	-10	-26	nt	8	1	0	nt	nt
N#CC1C(=O)Nc2cccnc21 (stereo not drawn)	30*	nt	nt	nt	nt	28*	1	-2
COc1ccc(Cl)cc1C(=O)Nc1cccc(-c2ccc3nncn3n2)c1	191*	19	10	4	1	+	196*	+
Cc1cc2oc3ccc(NCCCn4ccnc4)cc3c(=O)c2cc1C	79*	14	20	5	12	115*	127*	+
COc1ccc(OC)c(C=NNC(=O)NN=Cc2cc(OC)ccc2OC)c1	42*	nt	nt	nt	nt	57*	96*	92*
O=C(O)c1ccc(Nc2nc(-c3cc4ccccc4oc3=O)cs2)cc1O	25*	nt	nt	nt	nt	27*	33*	45*
CN1\C(=C/C=C/C=C/C=[N+](C)C)C(C)(C)c2ccccc21	55*	-190	nt	-238	-356	47*	41*	37*
S=C(NCC1CCCO1)N1CCN(c2ccccc2)CC1 (stereo not drawn)	-3	5	5	0	2	3	nt	nt
COC(=O)c1ccc2nc(-c3cccc(Cl)c3)c(Cc3ccccc3C(F)(F)F)n2c1	-4	nt	nt	nt	nt	-5	nt	nt
